Assay outcomes deposited in PubChem by several laboratories.
In the library only some 2.4% were active in any assay of this set; here they are far more common.
ANO1 activ = mouse TMEM16A channel activation, primary screen; hit rate 0.3% among 340,000; B-score at 10 µM; Q8BHY3; HEK293 TMEM16A/YFP-H148Q/I152L, iodide quench fluorescence; stronger effect = lower value; AID 623877;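 active means fluorescence-ratio B-score plate-corrected deviation score at least 3 library SD below zero, with starting fluorescence score within 5 deviations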;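 further: channel opened by trigger with iodide after compound preincubation; score built on the fluorescence ratio of max minus min over baseline; more negative score means more quench and so TMEM16A activation or potentiation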
ANO1 block = mouse TMEM16A channel inhibition, primary screen | hit rate 1.2% among 310,000 | normalized B-score (activity score, 25-100; higher = stronger inhibition) at 10 µM | HEK293 TMEM16A/YFP iodide influx fluorescence, ionomycin | Q8BHY3;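 active means ratio plate-corrected score three or more library SD toward inhibition, starting fluorescence score within five deviations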;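 further: score derived from kinetic fluorescence span divided by baseline fluorescence per well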
UBC13 polyUb = human UBC13 polyubiquitination inhibition. UBC13 polyubiquitin chain formation, TR-FRET. hit rate 0.47% among 330,000. inhibition, % at 20 µM. AID 485273; in the data active means inhibition above about 45%, passing the limit was not always enough; inconclusive means no clear call, values can overlap the other calls
Apaf-1 inh = blocks human Apaf-1 apoptosome activity | reconstituted apoptosome caspase-3 activity, DEVD-Rh110 fluorescence | O14727 | hit rate 0.71% among 330,000 | inhibition, % at 20 µM | AID 489030; active means inhibition of at least 40% at 20 µM;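 further: plate controls were DMSO wells for no effect and DEVD-CHO caspase inhibitor wells for full effect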
Target sequence (O14727 whole entry, looked up): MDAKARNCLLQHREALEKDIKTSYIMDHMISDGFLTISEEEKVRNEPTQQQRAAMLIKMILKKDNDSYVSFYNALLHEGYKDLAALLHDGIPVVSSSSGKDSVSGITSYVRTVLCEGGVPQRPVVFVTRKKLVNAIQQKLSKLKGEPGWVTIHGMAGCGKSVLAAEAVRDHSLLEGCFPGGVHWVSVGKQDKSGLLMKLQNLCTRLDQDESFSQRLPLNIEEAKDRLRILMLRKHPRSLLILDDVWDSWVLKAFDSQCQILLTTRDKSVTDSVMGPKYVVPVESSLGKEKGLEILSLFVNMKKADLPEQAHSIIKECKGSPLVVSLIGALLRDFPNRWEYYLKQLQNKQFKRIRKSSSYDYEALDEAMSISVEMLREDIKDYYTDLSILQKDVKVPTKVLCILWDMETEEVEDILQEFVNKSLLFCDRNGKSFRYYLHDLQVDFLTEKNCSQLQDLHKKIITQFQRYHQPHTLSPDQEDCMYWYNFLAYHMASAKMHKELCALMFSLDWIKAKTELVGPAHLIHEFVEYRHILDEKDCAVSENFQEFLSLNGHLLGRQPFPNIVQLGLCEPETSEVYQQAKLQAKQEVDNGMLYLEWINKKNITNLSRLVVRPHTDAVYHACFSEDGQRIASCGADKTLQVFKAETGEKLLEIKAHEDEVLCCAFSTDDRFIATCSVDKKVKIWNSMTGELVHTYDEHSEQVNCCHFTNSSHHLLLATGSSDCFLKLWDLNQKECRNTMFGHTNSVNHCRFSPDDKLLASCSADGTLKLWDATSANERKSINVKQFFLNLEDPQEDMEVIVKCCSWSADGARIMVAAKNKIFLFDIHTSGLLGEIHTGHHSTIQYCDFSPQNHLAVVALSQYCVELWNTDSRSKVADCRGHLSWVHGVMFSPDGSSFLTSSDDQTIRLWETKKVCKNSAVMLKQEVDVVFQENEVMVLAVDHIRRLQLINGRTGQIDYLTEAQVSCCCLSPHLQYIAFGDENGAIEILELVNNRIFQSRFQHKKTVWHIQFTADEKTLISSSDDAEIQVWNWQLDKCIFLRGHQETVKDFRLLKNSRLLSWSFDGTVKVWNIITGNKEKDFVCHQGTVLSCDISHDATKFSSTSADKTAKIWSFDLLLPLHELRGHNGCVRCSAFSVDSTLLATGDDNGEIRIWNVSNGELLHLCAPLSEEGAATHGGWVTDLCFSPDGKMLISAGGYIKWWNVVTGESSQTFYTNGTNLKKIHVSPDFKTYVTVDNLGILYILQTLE
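Assay system – apoptosome proteins · Medium – Hepes buffer, pH 7.5 · Also added – cytochrome c with DEVD-Rh110 · Timing – 30 min compound preincubation, 50 min activation, room temperature · Detection – Rh110 fluorescence, excitation 480 nm, emission 540 nm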
DNA FID counter = fluorescent intercalator displacement, NS3 helicase counter-screen. DNA fluorescent intercalator displacement, fluorescence. AID 1845. inhibition, % at 7.9 µM. hit rate 0.17% among 290,000; in the data active means inhibition above about 37%;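 further: 0% = vehicle and 100% = reference compound; higher means more ethidium bromide displaced from hairpin DNA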
TMEM16A reconf = reconfirmed blocker of mouse TMEM16A calcium-activated chloride channel | AID 652189 | shares compounds with ANO1 block | inhibition, % at 10 µM | HEK293 TMEM16A/YFP-H148Q, iodide quench fluorescence; ionomycin added to raise cell calcium | hit rate 39% among 2,300;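 active means mean duplicate percent inhibition, scaled so buffer wells are 0 and the reference blocker 100, over three buffer SD above buffer mean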
HEK293 Ca mobil = alters calcium mobilization in TMEM16A HEK293 cells, counter-screen; shares compounds with ANO1 block; TMEM16A/YFP HEK293, Fluo4 calcium mobilization; calcium response (% of ionomycin), % at 10 µM; hit rate 2% among 2,300;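 active means duplicate-averaged calcium signal over 20% of the ionomycin maximum, relative to buffer baseline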;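 further: each well's signal is peak minus trough fluorescence divided by its pre-addition baseline; 0% = buffer wells and 100% = ionomycin wells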
YFP-HEK293 quench = counter-screen for TMEM16A inhibitors: effect in parental YFP-HEK293 cells; shares compounds with ANO1 block; iodide YFP quench, ionomycin; YFP ratio F(max-min)/F0 at 10 µM; 2,300 tested, under 10 active;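 active means yellow fluorescent protein signal ratio exceeding the buffer control mean by over 5 SD of those controls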;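 further: ratio is mean of duplicate wells from kinetic YFP trace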
ClC-1 rat inh = selectivity of TMEM16A inhibitors: inhibition of rat ClC-1 chloride channel; shares compounds with ANO1 block; CHO ClC-1-YFP, iodide influx fluorescence quench; iodide control reads 0, buffer control 100; ratio percent, % at 10 µM; 2,300 tested, under 10 active; AID 652236;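 active means duplicate-mean ratio percent above the mean of iodide-only control wells, which defines zero, plus 5 of their SD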;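 further: higher percent means stronger block of ClC-1 iodide influx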
The depositor's hits bear a star.

How did COc1ccccc1C(CC(=O)c1ccccc1)CC(=O)c1ccccc1 do in these assays?
ANO1 activ: inactive; ANO1 block: 100*; UBC13 polyUb: -6; Apaf-1 inh: 13; DNA FID counter: -10; TMEM16A reconf: inactive; HEK293 Ca mobil: inactive; YFP-HEK293 quench: -0.96; ClC-1 rat inh: -14

Results for O=C(NCC1CCCO1)c1cccc(S(=O)(=O)N(Cc2ccccc2)c2ccccc2)c1 (stereo not drawn) ?
ANO1 activ: inactive; ANO1 block: inactive; UBC13 polyUb: 5; Apaf-1 inh: 9

Results for O=S(=O)(c1cccc(Cn2nnc(-c3ccccc3)n2)c1)N1CCOCC1 ?
ANO1 activ: inactive; UBC13 polyUb: 14; Apaf-1 inh: -12

How did Cc1cccc(OCCCCc2c(C)n[nH]c2C)c1C do in these assays?
ANO1 activ: inactive; ANO1 block: 100*; UBC13 polyUb: 21; Apaf-1 inh: 7; DNA FID counter: -20; TMEM16A reconf: inactive; HEK293 Ca mobil: inactive; YFP-HEK293 quench: -1.1; ClC-1 rat inh: -16

Results for Cc1nn2cc(-c3ccc(Cl)cc3)cnc2c1Cl ?
ANO1 activ: inactive; ANO1 block: inactive; UBC13 polyUb: -14; Apaf-1 inh: -2; DNA FID counter: -6

How did COc1ccc(Cc2nc(C(=O)Nc3ccc(F)cc3)cs2)cc1 do in these assays?
ANO1 activ: inactive; ANO1 block: 100*; UBC13 polyUb: 3; Apaf-1 inh: 1; DNA FID counter: -11; TMEM16A reconf: 26%*; HEK293 Ca mobil: inactive; YFP-HEK293 quench: -0.71; ClC-1 rat inh: -8

How did CC(C)(C)NC(=O)CN(C(=O)CNS(=O)(=O)c1ccc(Cl)cc1)c1ccc2c(c1)OCCO2 do in these assays?
ANO1 activ: inactive; ANO1 block: inactive; UBC13 polyUb: 2; Apaf-1 inh: 3; DNA FID counter: -39

Results for CCN(c1ccccc1)S(=O)(=O)c1cc(NC(=O)COC(=O)C2CC2)ccc1Cl ?
ANO1 activ: inactive; ANO1 block: 100*; UBC13 polyUb: 9; Apaf-1 inh: 2; DNA FID counter: -16; TMEM16A reconf: inactive; HEK293 Ca mobil: inactive; YFP-HEK293 quench: -0.9; ClC-1 rat inh: -4

What do the screens show for `Cc1ccc(C(C(=O)NC2CCCCC2)N(CCCN2CCOCC2)C(=O)c2snc(C(N)=O)c2N)cc1` (stereo not drawn)?
ANO1 activ: inactive; ANO1 block: inactive; UBC13 polyUb: 7; Apaf-1 inh: 3; DNA FID counter: -15

What do the screens show for `CC(=O)NCC(=O)NC1CC(C)(C)Cc2c1cnn2-c1ccccc1` (stereo not drawn)?
ANO1 activ: inactive; ANO1 block: inactive; UBC13 polyUb: -3; Apaf-1 inh: -14; DNA FID counter: -8

Results for Clc1ccc2c(N3CCOCC3)ccnc2c1 ?
ANO1 activ: inactive; ANO1 block: inactive; UBC13 polyUb: 5; Apaf-1 inh: -2; DNA FID counter: -5

Results for COc1ccccc1-n1c(=O)oc2ccc(Cl)cc2c1=O ?
ANO1 activ: inactive; ANO1 block: 25*; UBC13 polyUb: 9; Apaf-1 inh: -11; DNA FID counter: 15; TMEM16A reconf: 22%*; HEK293 Ca mobil: inactive; YFP-HEK293 quench: -1.1; ClC-1 rat inh: -10

How did O=C(Nc1cccnc1)Nc1ccccc1Cl do in these assays?
ANO1 activ: inactive; ANO1 block: 100*; UBC13 polyUb: 6; Apaf-1 inh: -1; DNA FID counter: 4; TMEM16A reconf: inactive; HEK293 Ca mobil: inactive; YFP-HEK293 quench: -0.91; ClC-1 rat inh: -6

How did CC(C)S(=O)(=O)N1CCCC(C(=O)c2cccc(Cl)c2)C1 (stereo not drawn) do in these assays?
ANO1 activ: inactive; ANO1 block: inactive; UBC13 polyUb: 0; Apaf-1 inh: -2; DNA FID counter: -9

Results for CC(=O)c1c(C)[nH]c(C(=O)OCC(=O)c2ccc(C)s2)c1C ?
ANO1 activ: inactive; UBC13 polyUb: 5; Apaf-1 inh: 5

What do the screens show for `Cc1ccccc1Cn1ccc(NC(=O)c2cnn3c2NC(c2ccccc2)CC3C(F)(F)F)n1` (stereo not drawn)?
ANO1 activ: inactive; ANO1 block: 25*; UBC13 polyUb: -1; Apaf-1 inh: 23; DNA FID counter: -4; TMEM16A reconf: inactive; HEK293 Ca mobil: inactive; YFP-HEK293 quench: -1.1; ClC-1 rat inh: -6

Results for CCCSc1nsc(NC(=O)Nc2ccc(F)cc2F)n1 ?
ANO1 activ: inactive; ANO1 block: 100*; UBC13 polyUb: 8; Apaf-1 inh: -8; DNA FID counter: 1; TMEM16A reconf: 66%*; HEK293 Ca mobil: inactive; YFP-HEK293 quench: -0.82; ClC-1 rat inh: -24

Results for COc1ccc(C2CC(=O)N3CN(Cc4ccco4)CSC3=C2C#N)cc1 (stereo not drawn) ?
ANO1 activ: inactive; ANO1 block: inactive; UBC13 polyUb: -1; Apaf-1 inh: 29; DNA FID counter: -36

What do the screens show for `CC(C)c1ccc(NC(=O)CNC(=O)Cn2ccc3ccccc3c2=O)cc1`?
ANO1 activ: inactive; ANO1 block: inactive; UBC13 polyUb: -5; Apaf-1 inh: -2; DNA FID counter: -7

What do the screens show for `COC(=O)c1ccc(CNC(=O)COC(=O)CC23CC4CC(CC(Br)(C4)C2)C3)cc1`?
ANO1 activ: inactive; ANO1 block: 25*; UBC13 polyUb: 13; Apaf-1 inh: 20; DNA FID counter: -24; TMEM16A reconf: inactive; HEK293 Ca mobil: inactive; YFP-HEK293 quench: -0.92; ClC-1 rat inh: -12

Results for COc1cc(/C=C/C(=O)c2ccc3c(c2)OCCO3)cc(Br)c1OCC(=O)N(C)C ?
ANO1 activ: inactive; ANO1 block: inactive; UBC13 polyUb: -1; Apaf-1 inh: 21; DNA FID counter: -37; TMEM16A reconf: inactive; HEK293 Ca mobil: inactive; YFP-HEK293 quench: -1.3; ClC-1 rat inh: -44

How did CCOC(=O)c1ccc(NC(=O)c2nc[nH]c2C(=O)NCCCNC(=O)c2[nH]cnc2C(=O)Nc2ccc(C(=O)OCC)cc2)cc1 do in these assays?
ANO1 activ: inactive; UBC13 polyUb: 15; Apaf-1 inh: -1

How did C[C@H](NC(=O)c1nc[nH]c1C(=O)NCC(=O)OCc1ccccc1)C(=O)OC(C)(C)C do in these assays?
ANO1 activ: inactive; ANO1 block: inactive; UBC13 polyUb: -1; Apaf-1 inh: 18; DNA FID counter: -38
